Compound activity: PubChem BioAssay, several laboratories
Compounds with a hit are over-represented: about 2.2% of the library has one in this group of screens.
PMI activator = increases human mannose-6-phosphate isomerase activity; P34949; purified human PMI, coupled resazurin fluorescence, 20 min; stronger effect = higher value; 1 = vehicle control, 0 substrate-free wells; activation factor at 20 µM; 0.005% of 190,000 active; AID 1214;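 active means activation factor of 2 or more at 20 µM, relative to plate controls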
Target sequence (P34949 whole entry, looked up): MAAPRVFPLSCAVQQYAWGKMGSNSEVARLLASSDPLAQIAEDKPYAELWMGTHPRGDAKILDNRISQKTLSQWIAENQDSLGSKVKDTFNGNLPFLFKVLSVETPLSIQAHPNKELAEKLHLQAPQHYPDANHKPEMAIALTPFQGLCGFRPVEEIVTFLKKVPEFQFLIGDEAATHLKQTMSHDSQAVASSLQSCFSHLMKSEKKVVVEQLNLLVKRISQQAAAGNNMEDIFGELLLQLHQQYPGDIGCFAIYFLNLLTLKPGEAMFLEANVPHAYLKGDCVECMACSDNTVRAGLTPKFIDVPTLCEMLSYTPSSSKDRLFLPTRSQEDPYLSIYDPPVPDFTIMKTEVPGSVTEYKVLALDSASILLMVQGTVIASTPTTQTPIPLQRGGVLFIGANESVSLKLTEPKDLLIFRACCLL
G6PDH counter = inhibits Leuconostoc G6PDH, flagging false hits in G6PDH-based assays. Purified L. mesenteroides G6PDH, diaphorase/resazurin coupled fluorescence, 45 min. inhibition, % at 5 µM. 0.12% of 200,000 active. AID 1020; in the data active means inhibition above about 50%
PMI act hi M6P = PMI (human) activation, high substrate; P34949; coupled PMI enzyme assay, resazurin fluorescence, 20 min; stronger effect = higher value; 1 = untreated enzyme, 0 = substrate-free blank; activation factor at 20 µM; 0.34% of 190,000 active; AID 1216;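 active means activation factor of 2 or more at 20 µM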
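Test system: human phosphomannose isomerase with PGI, G6PDH, diaphorase coupling enzymes; Amount: PMI at 15 ng/mL final; Reagent: Mannose-6-phosphate 1.0 mM (near-saturating) plus 0.22 mM NADP+; Timing: 20 min, room temperature; Technique: resorufin fluorescence at Ex 544/Em 590 nm; Dosing: 20 µM single dose.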
Diaph act CS = diaphorase activation or chemical reduction counter-screen; AID 1229; activation factor at 20 µM; 0.005% of 190,000 active; Diaphorase/resazurin coupled assay, resorufin fluorescence, 16 min; stronger effect = higher value; 1 = vehicle wells, 0 = NADH-free wells;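 active means diaphorase activity raised at least twofold by the compound at 20 µM; inactive means activation factor below 2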
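System – purified diaphorase enzyme from Clostridium kluyveri · Input – enzyme 0.07 U/mL final · Also added – final NADH 0.114 mM, resazurin 0.1 mM · Measured by – fluorescence of resorufin, 544 nm excitation, 590 nm emission · Timing – 16 min enzyme reaction, ambient temperature · Measure – resorufin increase flagging diaphorase activators or reducers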
Diaph inh CS = inhibits diaphorase or chemically oxidizes, flagging diaphorase assay artifacts; diaphorase resazurin-to-resorufin fluorescence, NADH, 16 min; bacterial (C. kluyveri) enzyme, not human; inhibition, % at 20 µM; 0.69% of 190,000 active; AID 1217;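 active means primary screen inhibition at 20 µM above a set limit, cut at about 50% in these data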;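 further: plate controls were DMSO with full reaction for no effect and wells lacking NADH for full effect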
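Assay system: diaphorase enzyme from Clostridium kluyveri. Quantity: enzyme working solution with 0.14 U/mL diaphorase. Schedule: reaction incubation of 16 min at room temperature. Technique: resorufin fluorescence, excitation 544 nm, emission 590 nm. Controls: No-NADH positive control and DMSO neutral control.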
ROMK mod = modulates human ROMK potassium channel activity; Tet-inducible ROMK, thallium flux fluorescence; actives lie on both sides; B-score at 10 µM; 2% of 130,000 active; AID 1918;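 active means signal ratio slope over the read window, or its plate-corrected B-score, at least 3 SD from the plate mean, either direction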;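 further: B-score of the F/F0 ratio slope over 7 to 12 s after thallium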
* marks the source's active call; other numbers are inactive results.

`O=C(/C=C/c1ccc(F)cc1)NC(=S)NNC(=O)c1cnccn1` gave ROMK mod -0.71.
Screening CC(C)C(=O)NC(c1ccccc1)c1cc([N+](=O)[O-])c2cccnc2c1O (centres undefined) returned PMI activator 0.8, G6PDH counter 55*, PMI act hi M6P 0.4, Diaph act CS 0.6, Diaph inh CS 39 and ROMK mod 0.31.
`Cc1cccc2cc(C(c3nnnn3CC3CCCO3)N3CCc4ccccc4C3)c(=O)[nH]c12` (centres undefined) gave PMI activator 1, G6PDH counter 22, PMI act hi M6P 1.3, Diaph act CS 0.4, Diaph inh CS 55* and ROMK mod -0.55.
Screening COc1ccc(C(=O)Cn2nc(CNc3ccc(Br)cc3)[n+]3c2CCCCC3)cc1 returned PMI activator 0.9, G6PDH counter 2, PMI act hi M6P 0.9, Diaph act CS 1.1, Diaph inh CS -9 and ROMK mod -2.5.
`O=C1Nc2ccccc2C12Nc1ccccc1-c1nc3ccccc3n12` (centres undefined) gave PMI activator 1, G6PDH counter 0, PMI act hi M6P 1, Diaph act CS 0.6, Diaph inh CS 39 and ROMK mod -0.38.
`COc1cc(CN2CCN(c3ccccc3F)CC2)cc(OC)c1O` gave PMI activator 0.7, G6PDH counter 54*, PMI act hi M6P 0.8, Diaph act CS 0.6 and Diaph inh CS 40.
`CCn1ncc(Br)c1C(=O)Nc1ccn(C23CC4CC(CC(C4)C2)C3)n1` gave PMI activator 1, G6PDH counter -3, PMI act hi M6P 1, Diaph act CS 0.9 and Diaph inh CS 12.
Screening CN(C)c1ccc(NC2=C(Cl)C(=O)c3ccccc3C2=O)cc1 returned PMI activator 0.7, G6PDH counter 51*, PMI act hi M6P 0.5, Diaph act CS 0.7, Diaph inh CS 27 and ROMK mod -0.22.
For COc1ccc(NC(=O)c2cccc([N+](=O)[O-])c2)cc1 the results were PMI activator 1, G6PDH counter -1, PMI act hi M6P 1, Diaph act CS 1, Diaph inh CS 2 and ROMK mod 0.17.
Screening Cc1ccc(C(=O)NNC(=S)NC(=O)c2ccco2)cc1 returned PMI activator 1, G6PDH counter 2, PMI act hi M6P 1.1, Diaph act CS 0.6, Diaph inh CS 41 and ROMK mod 3.6*.
CCOc1cc(C2C(C#N)=C(N)OC(C)=C2C(C)=O)cc(Br)c1O (centres undefined) was read as PMI activator 0.9, G6PDH counter -7, PMI act hi M6P 1, Diaph act CS 0.8, Diaph inh CS 21 and ROMK mod -1.3.
`CCC(=O)OCCNc1cc(SCCC(=O)OC)c2nonc2c1[N+](=O)[O-]` gave PMI activator 0.2, G6PDH counter -10, PMI act hi M6P 0.3, Diaph act CS 0.3, Diaph inh CS 71* and ROMK mod 1.
`CSc1n[nH]c2nc3c(c(=O)n12)C1(CCCC1)Cc1ccccc1-3` gave PMI activator 1.6, G6PDH counter -3, PMI act hi M6P 2.2*, Diaph act CS 0.9, Diaph inh CS 8 and ROMK mod -0.79.
`CCOc1ccc(NC(=O)CN2CCN(CC(=O)c3ccc(OCC)cc3)CC2)cc1` gave PMI activator 1.6, G6PDH counter -12, PMI act hi M6P 2*, Diaph act CS 1 and Diaph inh CS -2.
Screening CN(CCc1ccccn1)C(=O)CCC1CCCN(C(=O)c2ccsc2)C1 (centres undefined) returned PMI activator 0.9, G6PDH counter 3, PMI act hi M6P 1, Diaph act CS 0.8, Diaph inh CS 15 and ROMK mod 0.33.
CCNC(=O)C1CCN(S(=O)(=O)c2ccc(F)cc2)CC1 was read as PMI activator 1.1, G6PDH counter 3, PMI act hi M6P 1.1, Diaph act CS 1, Diaph inh CS 0 and ROMK mod 1.2.
CCN1CCN(CC(=O)c2cc(Cl)ccc2Cl)CC1 was read as PMI activator 1.6, G6PDH counter 2, PMI act hi M6P 2*, Diaph act CS 0.9 and Diaph inh CS 15.
For COc1ccc(CNCC(O)COc2cccc3c2OC(C)(C)C3)cc1 (centres undefined) the results were PMI activator 1, G6PDH counter 0, PMI act hi M6P 1, Diaph act CS 0.9, Diaph inh CS 6 and ROMK mod -0.94.
COc1ccccc1NC(=O)NC1(C(=O)N2CCC(O)CC2)CCCCC1 was read as PMI activator 0.9, G6PDH counter 0, PMI act hi M6P 0.9, Diaph act CS 0.8, Diaph inh CS 21 and ROMK mod -5*.
`COc1ccc(N2CSC3=C(C#N)C(c4cc(OC)ccc4OC)CC(=O)N3C2)c(OC)c1` (centres undefined) gave PMI activator 0.5, G6PDH counter 50*, PMI act hi M6P 0.4, Diaph act CS 0.4 and Diaph inh CS 57*.
For Nc1ccc(SCC(=O)Nc2cccc([N+](=O)[O-])c2)cc1 the results were PMI activator 1.1, G6PDH counter -1, PMI act hi M6P 1.1, Diaph act CS 0.9, Diaph inh CS 7 and ROMK mod 0.44.
`CCc1ccc2[nH]c(=O)c(C(c3nnnn3CC3CCCO3)N3CCCc4ccccc43)cc2c1` (centres undefined) gave PMI activator 0.5, G6PDH counter 19, PMI act hi M6P 0.9, Diaph act CS 0.3 and Diaph inh CS 68*.
Screening c1ccc(Nc2ccccn2)cc1 returned PMI activator 1, G6PDH counter 1, PMI act hi M6P 1, Diaph act CS 1 and Diaph inh CS -2.
O=C(O)/C(=C\c1ccccc1Cl)c1ccc(S(=O)(=O)N2CCCCC2)s1 was read as PMI activator 1, G6PDH counter 13, PMI act hi M6P 1.2, Diaph act CS 0.8 and Diaph inh CS 16.
Screening CC1=C(C)C(=O)C(CCCCC#CCCCC#CCO)=C(C)C1=O returned PMI activator 1.1, G6PDH counter 57*, PMI act hi M6P 0.8, Diaph act CS 0.6 and Diaph inh CS 44.
Cc1ccc(-n2c3nc(=O)[nH]c(=O)c-3cc3cc([N+](=O)[O-])ccc32)cc1C was read as PMI activator 0.9, G6PDH counter -34, PMI act hi M6P 1, Diaph act CS 0.1 and Diaph inh CS 91*.
